Screening data as filed in PubChem.
Shown are actives, neighbours in structure and some others; about 4.9% of the full set was active somewhere.
STAT1 activator – STAT1 signaling activators, primary screen, cell-based, HTS, luciferase reporter; NIH 3T3 STAT1-luciferase reporter, IFN-gamma, luminescence; 100% = IFN-gamma alone, no compound; activation (% of control), % at 5.5 µM; 200,000 compounds, 2.6% hits;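 active = activation above the screen-wide mean activation plus 3 SD, cut at about 130% in these data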
NF-kB expr up – activators of NF-kB expression in neurons, primary screen, cell-based, HTS; 190,000 compounds, 1.6% hits; fold change at 12.5 µM; human neuronal cells, NF-kB reporter expression; hits give high values; in the data active = fold change above about 3.3
STAT3 inh – IL-6 driven STAT3 reporter inhibitors, primary screen, U3A cells, luciferase, luminescence, MLSCN library; AID 862, 2007; inhibition, % at 5.5 µM; IL-6 STAT3-luciferase reporter; host cell line lacks STAT1; 190,000 compounds, 0.89% hits;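 active = inhibition above the mean inhibition across all screened compounds plus 3 SD, cut at about 44% in these data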
STAT3 activator – IL-6 driven STAT3 reporter potentiators, primary screen, U3A cells, luciferase, luminescence, MLSCN library | IL-6 STAT3-luciferase reporter; 100% = signal with IL-6 EC80 alone | activation (% of control), % at 5.6 µM | 190,000 compounds, 0.91% hits;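 active = activation above the screen-wide mean of compound activation plus 3 SD, cut at about 130% in these data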
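system = STAT3-luciferase reporter U3A cells | reagent = IL-6 stimulus at 33 ng/mL final | timing = 1 h compound pre-exposure, 6 h IL-6 stimulation, 37 °C | measured by = luminescence | evaluation = % activation versus median of IL-6-stimulated wells | control set = IL-6-only wells as 100% reference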
STAT1 blocker – STAT1 signaling inhibitors, primary screen, cell-based, HTS, luciferase reporter; NIH 3T3 STAT1-luciferase reporter, IFN-gamma, luminescence; inhibition, % at 5.5 µM; 200,000 compounds, 0.35% hits; AID 920, 2007;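 active = inhibition above a set limit, the mean inhibition across all tested compounds plus 3 SD, cut at about 34% in these data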
APP 5'UTR act – activators of APP 5'UTR luciferase reporter, primary screen, SH-SY5Y cells; 190,000 compounds, 1% hits; AID 1276, 2008; SH-SY5Y APP 5'UTR luciferase reporter, luminescence; zero percent = DMSO vehicle wells; activation, % at 2 µM;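 active = activation above a set limit, based on mean plus 3 SD of controls, cut at about 140% in these data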
Of the large screens only hits and unclear results are named; the others gave an inactive call.

CCn1cc(NC(=O)CCl)c(C)n1	none
CNc1ncc(C(=O)c2ccc(Br)cc2)s1	STAT1 activator 140, NF-kB expr up 3.5
Nc1nc(CSc2ncn(-c3ccccc3)n2)cs1	STAT1 activator 132
C/C(=N\NC(=O)C1CC1)c1cccs1	none
Cc1ccc(NC(=O)c2cc(C)on2)cc1	STAT1 activator 130, NF-kB expr up 3.3
CC(Nc1cccc2ccccc12)C(=O)N/N=C/c1ccc([N+](=O)[O-])cc1 (stereo unspecified)	none
CCCC(=O)Nc1ccc2c(c1)nc1n2CCN(C2CCCCC2)C1	none
CCOC(=O)C1=C(C)n2c(s/c(=C/c3cccc([N+](=O)[O-])c3)c2=O)=NC1c1ccc(O)c(OC)c1 (stereo unspecified)	NF-kB expr up 6.84
CC1=C(C(=O)OCC2CCCO2)C(c2coc3ccc(C)cc3c2=O)C2=C(CCCC2=O)N1 (stereo unspecified)	none
O=C(Nc1ccc(Cl)cc1)c1ccc2c(c1)OCO2	STAT1 activator 139, NF-kB expr up 6.8, APP 5'UTR act 193
Nc1ccccc1C(=O)N/N=C1\C2CN3CCN(C2)CC1(c1ccccc1)C3	STAT1 activator 129.8
COC(=O)Cc1c(C)c2ccc(OCC(C)=O)c(C)c2oc1=O	STAT1 activator 130
CC(=O)N1CCN(c2ccc(NC(=O)c3ccc4c(c3)OCCO4)cc2)CC1	none
COc1ccc(C(C)=O)cc1COc1nc(C)nc2ccccc12	none
Nc1n[nH]c(=S)n1/N=C1/C(=O)Nc2ccccc21	none
CCc1ccc(C(=O)NNC(=O)OC)cc1	none
COC(=O)c1c(NC(=O)C2CCCCC2C(=O)O)sc2c1CCCCC2 (stereo unspecified)	STAT1 activator 129.6
O=C(Nc1ccc(-c2nc3cc(Cl)ccc3o2)cc1)C1CCCO1 (stereo unspecified)	STAT1 activator 150
CC(=O)NNc1ncnc2c1cnn2-c1ccccc1	none
CCOc1ccc(/C=N/NC(=O)CC(=O)NCc2ccccc2)cc1	none
CC(C)(C)c1ccc(S(=O)(=O)N2CCN(c3ncccn3)CC2)cc1	none
CC(C)NS(=O)(=O)c1ccc(CCC(=O)Nc2ccc3c(c2)OCO3)cc1	none
CCc1ccc(-c2cc(C(=O)Nn3cnnc3)c3ccccc3n2)cc1	NF-kB expr up 4.29, STAT3 inh 82.5, STAT1 blocker 64.1
O=C(CCC1CCCCC1)Nc1ccccc1-c1ccccc1	none
O=c1[nH]c(SCc2ccc(F)cc2Cl)nc2ccccc12	none
COc1ccc(C2=Nn3c(nnc3-c3ccco3)SC2)cc1	NF-kB expr up 4.8
Cc1ccc(C(=O)Nc2ncc(Cc3ccc(F)cc3)s2)o1	NF-kB expr up 7.9
Cc1ccc(C2=N/C(=C/N3CCOCC3)C(=O)O2)cc1	STAT1 activator 129
CC(NC(=O)CNC(=O)C(Cc1ccccc1)NC(=O)OCc1ccccc1)C(N)=O (stereo unspecified)	none
O=C(Nc1ccc2oc(-c3ccccc3)nc2c1)c1ccccc1F	STAT1 activator 145.5
COc1ccc(Oc2ccc(/C=C/C(=O)c3ccc(O)cc3)cc2[N+](=O)[O-])cc1	NF-kB expr up 5
Cc1nn(C)c(C)c1CNC(=O)Nc1cccc(Cl)c1	NF-kB expr up 4.56
Cn1c(/C=C/c2ccccc2)nc2ccccc21	STAT3 inh 89, STAT1 blocker 75
CC(C)c1nnc(NC(=O)CCCC(=O)O)s1	none
O=C1CCn2nc(-c3ccc(Cl)cc3)cc2N1	STAT1 activator 136
O=c1cc(/C=C/c2c(F)cccc2Cl)[nH]c2ccccc12	none
CCOc1ccc(OCC(=O)Nc2nccs2)cc1	STAT3 inh 95, STAT1 blocker 61, APP 5'UTR act 157
c1ccc(CSc2ccc(-c3ccco3)nn2)cc1	STAT1 activator 144.7, NF-kB expr up 3.94
Nc1c(C(=O)Nc2ccccc2F)sc2nc(-c3ccco3)ccc12	APP 5'UTR act 140
Cc1ccc(C(=O)N/C(=C/c2ccc(F)cc2)C(=O)NCc2ccncc2)cc1	none
CCOc1ccccc1C(=O)Nc1ccc(-n2nncc2C(C)(C)C)cc1	none
O=C(COC(=O)CCSc1ccccc1)NCc1ccc(F)cc1	none
Cc1ccc(C(=O)OCC(=O)c2ccc(Cl)s2)s1	STAT1 activator 131
COc1ccc(C(=O)N2CCc3ccccc32)cc1	none
O=C(NC(=S)NCCCN1CCOCC1)c1ccc([N+](=O)[O-])cc1	none
O=C(CCc1ccccc1)c1ccc2c(c1)OCCCO2	none
O=c1cc(-c2ccc(O)cc2)oc2ccc(O)cc12	STAT1 activator 150, NF-kB expr up 4.1
CN1C(=O)C2(Oc3ccccc3C3CC(c4ccccc4)=NN32)c2ccccc21 (stereo unspecified)	APP 5'UTR act 137
COc1ccc(C(=O)C(OC(=O)c2ccccc2Cl)c2ccccc2)cc1 (stereo unspecified)	STAT1 activator 140
Cn1c(C(=O)NCC2CCCO2)cc2oc3ccccc3c21 (stereo unspecified)	STAT1 activator 144
COc1ccc(NC(=O)c2ccc3c(c2)OCO3)cc1Cl	NF-kB expr up 5, APP 5'UTR act 138
COc1cccc2sc(Nc3nnc(-c4cccs4)o3)nc12	STAT1 activator 139, STAT3 activator 172
COC(=O)c1ccc(NC(=O)C(=O)NCC2CCCO2)cc1 (stereo unspecified)	none
COc1ccc(NC(=S)Nc2ccccn2)c(OC)c1	STAT1 activator 136
Cc1ccc(NS(=O)(=O)c2ccc(N3C(=O)CCC3=O)cc2)cc1	none
O=C(Nc1sc2c(c1C(=O)O)CCCC2)c1cccs1	none
CCO/C=C/C(O)(CNC(=O)c1ccc(C(C)(C)C)cc1)C(F)(F)F (stereo unspecified)	none
CC(C)c1ccc(/C=N/NC(=O)c2c(Cl)cnn2C)cc1	STAT1 activator 137.7, NF-kB expr up 5.25
Cc1c(C(=O)Nc2ccccc2)sc2nc[nH]c(=O)c12	none
Cc1cccc(-c2cc3c(nn2)-c2ccccc2C3=O)c1	NF-kB expr up 6.9 (no result: APP 5'UTR act)
COc1ccccc1NC(=O)COC(=O)c1ccccc1OCC(=O)Nc1ccc(SC(F)F)cc1	none
COc1ccc(C(C(=O)Nc2ccc(C(C)C)cc2)N(Cc2ccco2)C(=O)CC2NC(=O)NC2=O)cc1 (stereo unspecified)	none
CCS(=O)(=O)Nc1ccc(-c2nc3cccnc3s2)cc1	APP 5'UTR act 197 (no result: STAT3 inh, STAT3 activator)
CC(C)(C)c1ccc(/C=C/C(=O)NC2=NCCS2)cc1	APP 5'UTR act 183.8
CC(=O)c1cccc(NS(=O)(=O)c2ccc(N/C=C/C(=O)c3ccc(F)cc3)cc2)c1	none
O=C(c1ccc(-c2ccc([N+](=O)[O-])cc2Cl)o1)N1CCOCC1	STAT1 activator 133
Cc1cnc(C(=O)Nc2ccc(F)c(F)c2)cn1	none
O=C(COC(=O)COc1ccccc1Cl)Nc1ccccc1OC(F)F	none
O=C(Nc1nccs1)c1sc2ccccc2c1Cl	NF-kB expr up 7, APP 5'UTR act 234
Cc1ccsc1C1Nc2ccccc2-c2nc3ccccc3n21 (stereo unspecified)	STAT1 activator 129.1
